Measurements reported in paper PMC5511061 (ACS infectious diseases, 2017).

Tests used:
HsAdoMetDC = settings: human versus T. brucei enzyme; cited from earlier work
[1] = test system: T. brucei brucei Lister 427 bloodstream-form (BSF) cells; test: T. brucei cell viability growth assay; format: cell-based, Trypanosoma brucei brucei
[2] = target: T1, human AdoMetDC (HsAdoMetDC) (Homo sapiens, UniProt P17707); test: RapidFire-MS end-point AdoMetDC activity assay, human enzyme; format: biochemical
T1 sequence (P17707 1-334): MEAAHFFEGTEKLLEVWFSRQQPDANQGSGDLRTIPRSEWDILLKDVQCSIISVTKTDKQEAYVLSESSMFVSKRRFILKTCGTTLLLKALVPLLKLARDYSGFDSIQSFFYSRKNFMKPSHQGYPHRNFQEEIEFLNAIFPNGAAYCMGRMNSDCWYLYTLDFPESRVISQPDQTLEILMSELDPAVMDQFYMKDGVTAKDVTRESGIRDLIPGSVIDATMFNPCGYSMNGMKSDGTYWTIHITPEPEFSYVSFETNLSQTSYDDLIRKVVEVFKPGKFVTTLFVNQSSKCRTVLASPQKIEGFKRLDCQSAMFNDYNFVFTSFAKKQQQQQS

[3] = test system: prozyme levels in T. brucei cells; test: Western blotting analysis of prozyme expression levels in treated cells; format: cell-based, Trypanosoma brucei; settings: cells grown 24 h with 1–2 × EC50 of compound versus vehicle
How it was run: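 Bloodstream-form T. brucei treated 24 h with test compound; DMSO vehicle as neutral control and a reference AdoMetDC inhibitor as positive control. Cells harvested, lysed and run on SDS-PAGE. Blots probed with rabbit polyclonal anti-T. brucei prozyme (1000-fold dilution, Tris-buffered saline, 5% blocker). Membrane cut by molecular-weight marker; upper section probed with rabbit anti-BiP (100,000-fold) as loading control. Prozyme compared with vehicle.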

T. brucei cells = test: Rescue of cell growth inhibition with spermidine; format: cell-based, Trypanosoma brucei
[4] = In vitro metabolic stability in hepatic microsomes, human; format: in vitro ADME; settings: both
[5] = In vitro metabolic stability in hepatic microsomes, mouse; format: in vitro ADME; settings: male, CD-1, mouse
[6] = test system: P-glycoprotein (human MDR1); test: MDCKII-hMDR1 monolayer permeability assay; format: in vitro ADME; settings: dog, MDCK-MDR1

## Cl.Cl.Cl.N=C(N)c1cccc(/C=N/N=C(\N)N/N=C/c2cccc(C(=N)N)c2)c1 [CGP 40215A]
HsAdoMetDC
  fold more potent against HsAdoMetDC: 500 fold

## Cc1nc2c(N)ncnc2n1[C@@H]1O[C@H](CN(C)C/C=C\CN)[C@@H](O)[C@H]1O [Compound 1]
[1]
  EC50 fold below measured IC50 on the enzyme: 100 fold
[1]; Trypanosoma brucei, 48 h, read-out: T. brucei cell EC50
  EC50: 1.8 nM
[2]
  IC50: 110 nM
[3]
  Prozyme induction: yes
T. brucei cells; Trypanosoma brucei, read-out: T. brucei cell EC50, – Spd
  EC50: 0.3 nM
T. brucei cells; over 100× EC50 concentrations of compound, 1 mM spermidine
  rescue of cell growth inhibition by spermidine supplementation: full rescue
[4]
  half-life at 1 μM: > 1.5 h
[5]
  half-life at 1 μM: > 1.5 h
[6]
  Papp A→B: 1.1 ×10⁻⁶ cm/s
